# In ChEMBL document CHEMBL1649154, “Antibiotic susceptibility and characteristics of Neisseria meningitidis isolates from the African meningitis belt, 2000 to 2006: phenotypic and genotypic perspectives” (2009):
# Assays:
# Format in all cases: functional
# Neisseria meningitidis [1] = assay: Antibacterial activity against Beta-lactamase-negative Neisseria meningitidis assessed as percent susceptible isolates by Etest method
# Procedure, shortened: (§1)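 Serogroup A reference strain OR173/87 included for quality control. Isolates were classed susceptible, intermediate or resistant using breakpoints drawn from several organizations.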
# Neisseria meningitidis [2] = assay: Antibacterial activity against Beta-lactamase-negative Neisseria meningitidis assessed as percent resistant isolates by Etest method
# Procedure, shortened: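 Isolates were classed resistant using breakpoints drawn from several organizations. Serogroup A reference strain OR173/87 was included for quality control.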
# Neisseria meningitidis [3] = assay: Antibacterial activity against Beta-lactamase-negative Neisseria meningitidis assessed as percent intermediate isolates by Etest method; procedure, shortened: as §1
# Neisseria meningitidis [4] = assay: Antibacterial activity against Beta-lactamase-negative Neisseria meningitidis by Etest method
Compound,Activity (Neisseria meningitidis [1]) [%],Activity (Neisseria meningitidis [2]) [%],Activity (Neisseria meningitidis [3]) [%],MIC50 (Neisseria meningitidis [4]) [µg/mL],MIC90 (Neisseria meningitidis [4]) [µg/mL],MIC (Neisseria meningitidis [4]) [µg/mL]
CC1(C)S[C@@H]2[C@H](NC(=O)[C@H](N)c3ccccc3)C(=O)N2[C@H]1C(=O)O [AMPICILLIN],99,0,1,0.064,0.094,–
CO/N=C(\C(=O)N[C@@H]1C(=O)N2C(C(=O)O)=C(CSc3nc(=O)c(O)nn3C)CS[C@H]12)c1csc(N)n1 [CEFTRIAXONE],100,–,0,< 0.002,< 0.002,< 0.002
CO/N=C(\C(=O)N[C@@H]1C(=O)N2C(C(=O)O)=C(COC(N)=O)CS[C@H]12)c1ccco1 [CEFUROXIME],99,0,1,0.047,0.094,–
O=C(N[C@H](CO)[C@H](O)c1ccc([N+](=O)[O-])cc1)C(Cl)Cl [CHLORAMPHENICOL],100,–,0,0.75,1,–
O=C(O)c1cn(C2CC2)c2cc(N3CCNCC3)c(F)cc2c1=O [CIPROFLOXACIN],100,–,0,0.004,0.004,–
CC[C@H]1OC(=O)[C@H](C)[C@@H](O[C@H]2C[C@@](C)(OC)[C@@H](O)[C@H](C)O2)[C@H](C)[C@@H](O[C@@H]2O[C@H](C)C[C@H](N(C)C)[C@H]2O)[C@](C)(O)C[C@@H](C)C(=O)[C@H](C)[C@@H](O)[C@]1(C)O [ERYTHROMYCIN],26,74,0,0.75,1,0.032
CC1(C)S[C@@H]2[C@H](NC(=O)Cc3ccccc3)C(=O)N2[C@H]1C(=O)O [PENICILLIN G],98,0,2,0.047,0.094,–
CC1(C)S[C@@H]2[C@H](NC(=O)COc3ccccc3)C(=O)N2[C@H]1C(=O)O [PENICILLIN V],99,1,0,0.19,0.38,0.016
CO[C@H]1/C=C/O[C@@]2(C)Oc3c(C)c(O)c4c(O)c(c(/C=N/N5CCN(C)CC5)c(O)c4c3C2=O)NC(=O)/C(C)=C\C=C\[C@H](C)[C@H](O)[C@@H](C)[C@@H](O)[C@@H](C)[C@H](OC(C)=O)[C@@H]1C [RIFAMPIN],99,0,1,0.064,0.125,–
Nc1ccc(S(=O)(=O)Nc2ncccn2)cc1 [SULFADIAZINE],0,94,6,> 256,> 256,–
CN(C)[C@@H]1C(O)=C(C(N)=O)C(=O)[C@@]2(O)C(O)=C3C(=O)c4c(O)cccc4[C@@](C)(O)[C@H]3C[C@@H]12 [TETRACYCLINE],48,52,0,2,4,–
